Assay results: ChEMBL document CHEMBL3352597, “Heck products of parthenolide and melampomagnolide-B as anticancer modulators that modify cell cycle progression” (Eur J Med Chem, 2014)
Values after ≈ are worked out from the molar mass of the structure shown. Active and inactive are the calls of the source. The calls are words filed in the database; no cut-off is given here.

How the values were obtained:
[1] = Anticancer activity against human MOLT4 cells assessed as growth inhibition at 10^-5 M; type: functional; details: MOLT-4, read-out: GI
Outline: (§1)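 NCI-60 human tumour cell line panel screened at a single concentration of 10^-5 M; value is percent growth inhibition relative to untreated growth.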

[2] = Anticancer activity against human PC3 cells assessed as growth inhibition at 10^-5 M; type: functional; details: PC-3, read-out: GI; outline: as §1
[3] = system: Oocyte; assay: Inhibition of immature stage VI Xenopus oocyte maturation assessed as inhibition of progesterone-mediated maturation measured as germinal vesicle (nuclear) breakdown at 100 uM after overnight incubation; type: functional, cell-based
Outline: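 Oocytes (20 per well) pre-treated overnight with compound (100 μM final, DMSO) or DMSO vehicle, then stimulated with 2 μg/ml progesterone. GVBD (animal-pole white spot) scored at the time 50% of DMSO controls reach GVBD. Rate relative to control: 1.0 means no difference, above 1.0 acceleration, below 1.0 delay, 0.0 no maturation. Differences over 20% followed up.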

[4] = system: Xenopus; assay: Inhibition of MPF in immature stage VI Xenopus oocyte by Western blot analysis
Outline: (§2)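 Oocytes pre-treated with DMSO or compound, stimulated with progesterone, and lysed at the time 50% of DMSO oocytes reached GVBD. Lysates analysed by 10% gel western blot with phospho-Cdc2 Tyr15 (inhibitory site) and phospho-MAPK antibodies (1:1000), tubulin 1:20,000. Membrane blocked in 1% BSA, 60 min, room temperature.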

[5] = system: Xenopus; assay: Inhibition of Cyclin B/CDK in immature stage VI Xenopus oocyte by Western blot analysis; outline: as §2
[6] = system: Oocyte; assay: Inhibition of immature stage VI Xenopus oocyte maturation assessed as inhibition of progesterone-mediated maturation measured as germinal vesicle (nuclear) breakdown after overnight incubation; type: functional, cell-based; details: Xenopus laevis
[7] = system: Oocyte; assay: Inhibition of immature stage VI Xenopus oocyte maturation assessed as inhibition of progesterone-mediated maturation measured as germinal vesicle (nuclear) breakdown at 1 to 100 uM after overnight incubation; type: functional, cell-based
[8] = Solubility in serum (unknown origin); type: ADME

inhibition [4] | inhibition [5] | EC50 [6] | solubility [8] | SMILES | inhibition of growth at 10 µM [1] | inhibition of growth at 10 µM [2] | inhibition [3] | inhibition [7]
inactive | inactive | 5 µM |  | C/C1=C\CC[C@@]2(C)O[C@@H]2[C@H]2OC(=O)/C(=C/c3ccc(N)cc3)[C@@H]2CC1 | 24.2% | 20.5% | Active | Active
 |  |  | 169 µM (≈ 42 µg/mL) | C=C1C(=O)O[C@@H]2C3O[C@]3(C)CC/C=C(\C)CC[C@@H]12 (stereo partly drawn) |  |  |  | 
